Measured values taken from ChEMBL document CHEMBL1157131, “Antibiotic indole sesquiterpene alkaloid from Greenwayodendron suaveolens with a new natural product framework” (2010).
Values after ≈ are worked out from the molar mass of the structure shown. Active and inactive are the calls of the source. The rule behind the calls is not given here.

Assays:
Staphylococcus aureus [1] = experiment: Antimicrobial activity against methicillin sensitive Staphylococcus aureus ATCC 25923 after 24 hrs by broth microdilution method; assay type: functional
Outline: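 Overnight culture diluted 1:100 in trypticase soy broth with 0.5% D-glucose and 3% NaCl, grown at 37 °C to OD600 0.4, then diluted 1:10. Compounds in DMSO diluted in medium, tested at a concentration series (3-6 wells per concentration); vancomycin positive control. Incubated 24 h at 37 °C; inhibition from OD600 change versus compound-free control wells.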

Staphylococcus aureus [2] = experiment: Antimicrobial activity against cutaneous methicillin resistant Staphylococcus aureus isolate 148 expressing virulence gene system including PVL, ACME, bsaB and Agr genes after 24 hrs by broth microdilution method; assay type: functional; details: isolate 148, 24 h
Outline: (§1)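 Clinical S. aureus isolates, first recovered from patient specimens on 5% sheep blood agar, tested by CLSI broth microdilution in cation-adjusted Mueller-Hinton broth. Initial inoculum 10^6 cfu/mL. After overnight incubation at 37 °C, MIC was read as the lowest concentration preventing visible growth. Overnight starter cultures were grown in TSB from frozen glycerol stocks.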

Staphylococcus aureus [3] = experiment: Antimicrobial activity against cutaneous methicillin sensitive Staphylococcus aureus isolate 109 expressing virulence gene system including PVL, bsaB and Agr genes after 24 hrs by broth microdilution method; details: isolate 109, 24 h
Staphylococcus aureus [4] = experiment: Antimicrobial activity against cutaneous methicillin sensitive Staphylococcus aureus isolate 175 expressing virulence gene system including PVL, bsaB and Agr genes after 24 hrs by broth microdilution method; assay type: functional; details: isolate 175, 24 h; outline: as §1
Staphylococcus aureus [5] = experiment: Antimicrobial activity against invasive methicillin resistant Staphylococcus aureus isolate 186 expressing virulence gene system including PVL, bsaA and Agr genes after 24 hrs by broth microdilution method; assay type: functional; details: isolate 186, 24 h; outline: as §1
Staphylococcus aureus [6] = experiment: Antimicrobial activity against cutaneous methicillin resistant Staphylococcus aureus isolate 105 expressing virulence gene system including PVL, ACME, bsaB and Agr genes after 24 hrs by broth microdilution method; assay type: functional; details: isolate 105, 24 h; outline: as §1
Staphylococcus aureus [7] = experiment: Antimicrobial activity against cutaneous methicillin resistant Staphylococcus aureus isolate 158 expressing virulence gene system including PVL, ACME, bsaB and Agr genes after 24 hrs by broth microdilution method; assay type: functional; details: isolate 158, 24 h; outline: as §1
Staphylococcus aureus [8] = experiment: Antimicrobial activity against cutaneous methicillin resistant Staphylococcus aureus isolate 106 expressing virulence gene system including PVL, ACME, bsaB and Agr genes after 24 hrs by broth microdilution method; assay type: functional; details: isolate 106, 24 h; outline: as §1
Staphylococcus aureus [9] = experiment: Antimicrobial activity against cutaneous methicillin resistant Staphylococcus aureus isolate 107 expressing virulence gene system including PVL, ACME, bsaB and Agr genes after 24 hrs by broth microdilution method; assay type: functional; details: isolate 107, 24 h; outline: as §1
Staphylococcus aureus [10] = experiment: Antimicrobial activity against cutaneous methicillin resistant Staphylococcus aureus isolate 108 expressing virulence gene system including PVL, bsaA and Agr genes after 24 hrs by broth microdilution method; assay type: functional; details: isolate 108, 24 h; outline: as §1
Staphylococcus aureus [11] = experiment: Antimicrobial activity against clinical isolates of Staphylococcus aureus after 24 hrs by broth microdilution method
Staphylococcus aureus [12] = experiment: Antimicrobial activity against cutaneous methicillin resistant Staphylococcus aureus isolate 111 expressing virulence gene system including PVL, ACME, bsaB and Agr genes after 24 hrs by broth microdilution method; assay type: functional; details: isolate 111, 24 h; outline: as §1
Staphylococcus aureus [13] = experiment: Antimicrobial activity against cutaneous methicillin resistant Staphylococcus aureus isolate 295 expressing virulence gene system bsaB and Agr genes after 24 hrs by broth microdilution method; assay type: functional; details: isolate 295, 24 h; outline: as §1
Staphylococcus aureus [14] = experiment: Antimicrobial activity against invasive methicillin resistant Staphylococcus aureus isolate 194 expressing virulence gene system including PVL, ACME, bsaB and Agr genes after 24 hrs by broth microdilution method; assay type: functional; details: isolate 194, 24 h; outline: as §1

SMILES	MIC (Staphylococcus aureus [1])	MIC (Staphylococcus aureus [2])	MIC (Staphylococcus aureus [3])	MIC (Staphylococcus aureus [4])	MIC (Staphylococcus aureus [1]; ATCC 25923, 24 h)	MIC (Staphylococcus aureus [5])	MIC (Staphylococcus aureus [6])	MIC (Staphylococcus aureus [7])	MIC (Staphylococcus aureus [8])	MIC (Staphylococcus aureus [9])	MIC (Staphylococcus aureus [10])	MIC90 (Staphylococcus aureus [11])	MIC (Staphylococcus aureus [12])	MIC (Staphylococcus aureus [13])	MIC (Staphylococcus aureus [14])
COC(=O)CC[C@@H]1C(=C(C)C)CC[C@@H](C)[C@@]1(C)Cc1c[nH]c2ccccc12	inactive														
C[C@@H]1CCC2=C3[C@H](C[C@H](O)C2(C)C)c2[nH]c4ccccc4c2C[C@@]31C [PENTACYCLINDOLE]		8 µg/mL (≈ 23.8 µM)	8 µg/mL (≈ 23.8 µM)	8 µg/mL (≈ 23.8 µM)	4 µg/mL (≈ 11.9 µM)	8 µg/mL (≈ 23.8 µM)	8 µg/mL (≈ 23.8 µM)	8 µg/mL (≈ 23.8 µM)	8 µg/mL (≈ 23.8 µM)	8 µg/mL (≈ 23.8 µM)	8 µg/mL (≈ 23.8 µM)	8 µg/mL (≈ 23.8 µM)	8 µg/mL (≈ 23.8 µM)		
CC(C)=C1CC[C@@H](C)[C@@](C)(Cc2c[nH]c3ccccc23)[C@@H]1CCCO					19 µg/mL (≈ 56 µM)										
C[C@@H]1CC[C@@H]2C(=CC[C@H](O)C2(C)C)[C@]1(C)Cc1c[nH]c2ccccc12 [POLYALTHENOL]		2 µg/mL (≈ 5.93 µM)	1 µg/mL (≈ 2.96 µM)	4 µg/mL (≈ 11.9 µM)	4 µg/mL (≈ 11.9 µM)	4 µg/mL (≈ 11.9 µM)	1 µg/mL (≈ 2.96 µM)	4 µg/mL (≈ 11.9 µM)	2 µg/mL (≈ 5.93 µM)	1 µg/mL (≈ 2.96 µM)	2 µg/mL (≈ 5.93 µM)	4 µg/mL (≈ 11.9 µM)	2 µg/mL (≈ 5.93 µM)	4 µg/mL (≈ 11.9 µM)	2 µg/mL (≈ 5.93 µM)
